pIC50: −log10 of the molar value. Converted amounts (≈) assume the structure as drawn.
What was measured:
[1] = system: Mycobacterium tuberculosis; experiment: Antimycobacterial activity against Mycobacterium tuberculosis H37Rv ATCC 27294 after 21 days by agar proportion method; assay type: functional; conditions: 504 h
Method in brief: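 Agar proportion method on Middlebrook 7H10 with glycerol and OADC, compounds added from DMSO solutions at […]. H37Rv was grown in 7H9 broth at 37 °C for 4–7 days and adjusted to McFarland no. 1. The 10^-2 and 10^-4 dilutions were the inocula. MIC was read after 21 days at 37 °C under 5–7% CO₂.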

[2] = Antagonist activity at calcium channel in guinea pig ileum assessed as inhibition of KCl-induced contraction of ileal longitudinal smooth muscle pretreated 15 mins before KCl challenge; assay type: functional, tissue-based; conditions: Cavia porcellus

In the case of `CCN(CC)C(=O)C1=C(C)NC(C)=C(C(=O)OCCCCCc2ccccc2)C1c1ncc([N+](=O)[O-])n1C` (stereo not drawn), the MIC [1] was 2 µM (≈ 1.05 µg/mL) and the pIC50 [2] was 4.62.

For `CCCCOC(=O)C1=C(C)NC(C)=C(C(=O)N(CC)CC)C1c1ncc([N+](=O)[O-])n1C` (stereo not drawn), the MIC [1] was 1 µM (≈ 0.434 µg/mL) and the pIC50 [2] was 5.07.

For `CCN(CC)C(=O)C1=C(C)NC(C)=C(C(=O)OCc2ccccc2)C1c1ncc([N+](=O)[O-])n1C` (stereo not drawn), the MIC [1] was 1 µM (≈ 0.468 µg/mL) and the pIC50 [2] was 5.38.

With `CCN(CC)C(=O)C1=C(C)NC(C)=C(C(=O)OCCCc2ccccc2)C1c1ncc([N+](=O)[O-])n1C` (stereo not drawn) the MIC [1] was 1 µM (≈ 0.496 µg/mL) and the pIC50 [2] was 5.57.

`CCCOC(=O)C1=C(C)NC(C)=C(C(=O)N(CC)CC)C1c1ncc([N+](=O)[O-])n1C` (stereo not drawn) showed an MIC [1] of 2 µM (≈ 0.839 µg/mL) and a pIC50 [2] of 4.92.

For `CCN(CC)C(=O)C1=C(C)NC(C)=C(C(=O)OC)C1c1ncc([N+](=O)[O-])n1C` (stereo not drawn), the MIC [1] was greater than 500 µM and the pIC50 [2] was 4.49.

Compound `CCN(CC)C(=O)C1=C(C)NC(C)=C(C(=O)OC(C)C)C1c1ncc([N+](=O)[O-])n1C` (stereo not drawn) has an MIC [1] greater than 500 µM and a pIC50 [2] of 4.73.

`CCN(CC)C(=O)C1=C(C)NC(C)=C(C(=O)OCCc2ccccc2)C1c1ncc([N+](=O)[O-])n1C` (stereo not drawn) gave an MIC [1] of 1 µM (≈ 0.482 µg/mL) and a pIC50 [2] of 5.62.

`CCN(CC)C(=O)C1=C(C)NC(C)=C(C(=O)OCCCCc2ccccc2)C1c1ncc([N+](=O)[O-])n1C` (stereo not drawn) gave an MIC [1] of 2 µM (≈ 1.02 µg/mL) and a pIC50 [2] of 5.46.

With `CCOC(=O)C1=C(C)NC(C)=C(C(=O)N(CC)CC)C1c1ncc([N+](=O)[O-])n1C` (stereo not drawn) the MIC [1] was 250 µM (≈ 101 µg/mL) and the pIC50 [2] was 4.53.

Work on `NNC(=O)c1ccncc1` [ISONIAZID] yielded an MIC [1] of 1 µM (≈ 0.137 µg/mL).

For `COC(=O)C1=C(C)NC(C)=C(C(=O)OC)C1c1ccccc1[N+](=O)[O-]` [NIFEDIPINE], the pIC50 [2] was 8.97.

`CO[C@H]1/C=C/O[C@@]2(C)Oc3c(C)c(O)c4c(O)c(c(/C=N/N5CCN(C)CC5)c(O)c4c3C2=O)NC(=O)/C(C)=C\C=C\[C@H](C)[C@H](O)[C@@H](C)[C@@H](O)[C@@H](C)[C@H](OC(C)=O)[C@@H]1C` [RIFAMPIN] gave an MIC [1] of 1 µM (≈ 0.823 µg/mL).

From ChEMBL document CHEMBL1152702, “Synthesis and biological evaluation of some new 1,4-dihydropyridines containing different ester substitute and diethyl carbamoyl group as anti-tubercular agents” (Bioorg Med Chem, 2009)
